pEC50, pIC50: −log10 of the molar value. Activity calls are given as the source filed them. The calls are words filed in the database; no cut-off is given here.
How the values were obtained:
[1] = Cytotoxicity against MDCK1 cells assessed as decrease in cell viability after 24 hrs by MTT assay; assay type: cell-based; details: Canis lupus familiaris, MDCK1, 24 h
Summary of the method: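 MDCKI cells seeded at 1×10^4 per well, exposed 24 h to 0, 5, 10, 25, 50 μM (in DMSO/PBS). MTT (5 mg/mL working solution) added for 3 h at 37°C, then stop solution; OD read at 570 nm. Viability expressed as percent of untreated control after blank subtraction; IC50 reported. Means ± S.D. of three independent experiments.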

[2] = Antioxidant activity assessed as DPPH radical scavenging activity incubated in dark for 20 mins; assay type: functional
Summary of the method: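 Compound stock 1 mM in DMSO; 2–20 μL portions made up to 40 μL with DMSO and added to 1.96 mL of 0.1 mM DPPH. Held at RT for 20 min in the dark, then absorbance read at 517 nm. DPPH alone served as control. % radical scavenging = (control − test)/control × 100.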

[3] = test system: Drosophila melanogaster; experiment: Inhibition of calcium oxalate crystallization in Oregon R Drosophila melanogaster malpighian tubule model at 100 uM preincubated with test compound alone for 20 mins followed by addition of calcium oxalate along with test compound measured after 1 hr by DIC microscopy; assay type: functional
Summary of the method: (§1)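 Malpighian tubules dissected from wild-type Oregon R female flies. Tubules preincubated in iPBS with 100 μM for 20 min, then given 100 μM plus Na-oxalate for 1 h, with solutions renewed every 15 min. Controls received oxalate alone. The first 600 μm of anterior tubule imaged by DIC birefringence. Crystal number and area measured with ImageJ. n=12 per group; means ± SE.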

[4] = test system: MDCK1; experiment: Increase in intracellular AxA1 expression in MDCK1 cells at 50 uM after 3 hrs by laser scanning confocal microscopic method; assay type: functional, cell-based; details: Canis lupus familiaris
Summary of the method: (§2)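 MDCKI cells grown overnight on collagen-coated chamber slides and treated ± 50 μM for 3 h. Fixed in 4% paraformaldehyde. Intracellular staining done with 0.2% Triton permeabilization; surface staining done without permeabilization. Rabbit anti-annexin A1 applied overnight at 4°C, then Alexa Fluor 488 anti-rabbit secondary. Nuclei counterstained with TOTO-3. Imaged by confocal microscopy, 63× oil objective.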

[5] = Inhibition of AxA1 expression in MDCK1 cell surface at 50 uM after 3 hrs by laser scanning confocal microscopic method relative to control; assay type: functional; details: Canis lupus familiaris, MDCK1, 3 h; summary of the method: as §2
[6] = Effect on total alpha-enolase expression in MDCK1 cells at 50 uM after 3 hrs by Western blot method; assay type: ADME, cell-based, Canis lupus familiaris; details: dog, mdck1, 3 h
Summary of the method: (§3)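 MDCKI cells seeded at 5×10^5 per well and treated with 50 μM for 3 h. Cytosolic fraction extracted with PIPES/EDTA/0.02% digitonin buffer for 10 min at 4°C. Membrane fraction taken from the pellet in SDS/Tris pH 6.8 buffer. Whole lysate prepared separately. 30 μg protein per lane on 7.5% gel; blots probed for annexin A1, HSP90 and α-enolase, with β-actin as loading control. Bands read by ECL densitometry. Mean ± SEM, n=3.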

[7] = Effect on total AxA1 expression in MDCK1 cells at 50 uM after 3 hrs by Western blot method; assay type: ADME, cell-based, Canis lupus familiaris; details: dog, mdck1, 3 h; summary of the method: as §3
[8] = test system: MDCK1; experiment: Upregulation of alpha-enolase expression in cytosolic fractions of MDCK1 cells at 50 uM after 3 hrs by Western blot method; assay type: functional, cell-based; details: Canis lupus familiaris; summary of the method: as §3
[9] = test system: MDCK1; experiment: Upregulation of HSP90 expression in cytosolic fractions of MDCK1 cells at 50 uM after 3 hrs by Western blot method; assay type: functional, cell-based; details: Canis lupus familiaris; summary of the method: as §3
[10] = test system: MDCK1; experiment: Downregulation of alpha-enolase expression in membrane fractions of MDCK1 cells at 50 uM after 3 hrs by Western blot method; assay type: functional, cell-based; details: Canis lupus familiaris; summary of the method: as §3
[11] = test system: MDCK1; experiment: Upregulation of AxA1 expression in cytosolic fractions of MDCK1 cells at 50 uM after 3 hrs by Western blot method; assay type: functional, cell-based; details: Canis lupus familiaris; summary of the method: as §3
[12] = test system: MDCK1; experiment: Downregulation of AxA1 expression in membrane fractions of MDCK1 cells at 50 uM after 3 hrs by Western blot method; assay type: functional, cell-based; details: Canis lupus familiaris; summary of the method: as §3
[13] = test system: MDCK1; experiment: Downregulation of HSP90 expression in membrane fractions of MDCK1 cells at 50 uM after 3 hrs by Western blot method; assay type: functional, cell-based; details: Canis lupus familiaris; summary of the method: as §3
[14] = Inhibition of cell surface associated calcium oxalate monohydrate crystal levels in MDCK1 cells preincubated for 3 to 6 hrs followed by calcium oxalate monohydrate crystal addition measured after 30 mins by phase contrast microscopy relative to control; assay type: functional, Canis lupus familiaris
Summary of the method: (§4)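 MDCKI cells seeded at 5×10^5 per well and cultured for 24 h. Pretreated at 0–50 μM for 3 h (concentration series), or at 25 or 50 μM for 1, 3 or 6 h (time course). Cells then washed and exposed to COM crystals (100 μg/mL) for 30 min, followed by five washes with plain medium. Adherent crystals counted by phase-contrast microscopy in 15 random high-power fields, ×400.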

[15] = Effect on total HSP90 expression in MDCK1 cells at 50 uM after 3 hrs by Western blot method; assay type: ADME, cell-based, Canis lupus familiaris; details: dog, mdck1, 3 h; summary of the method: as §3
[16] = test system: MDCK1; experiment: Inhibition of calcium oxalate monohydrate crystal binding to MDCK1 cell surface preincubated for 3 hrs followed by calcium oxalate monohydrate crystal addition measured after 30 mins by phase contrast microscopy; assay type: functional, cell-based; details: Canis lupus familiaris; summary of the method: as §4
[17] = Cytotoxicity against MDCK1 cells assessed as decrease in cell viability up to 155 +/- 4 uM after 24 hrs by MTT assay; assay type: cell-based, Canis lupus familiaris; details: dog, mdck1, 24 h
[18] = test system: Drosophila melanogaster; experiment: Inhibition of calcium oxalate crystal size in Oregon R Drosophila melanogaster malpighian tubule model at 100 uM preincubated with test compound alone for 20 mins followed by addition of calcium oxalate along with test compound measured after 1 hr by DIC microscopy; assay type: functional; summary of the method: as §1
[19] = test system: Drosophila melanogaster; experiment: Inhibition of total calcium oxalate crystal area in Oregon R Drosophila melanogaster malpighian tubule model at 100 uM preincubated with test compound alone for 20 mins followed by addition of calcium oxalate along with test compound measured after 1 hr by DIC microscopy; assay type: functional; summary of the method: as §1
[20] = test system: MDCK1; experiment: Inhibition of calcium oxalate monohydrate crystal binding to MDCK1 cell surface at 10 uM preincubated for 3 hrs followed by calcium oxalate monohydrate crystal addition measured after 30 mins by phase contrast microscopy; assay type: functional, cell-based; details: Canis lupus familiaris
Summary of the method: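 MDCKI cells (5×10^5 per well) cultured 24 h in complete medium, pretreated 3 h with 0, 1 or 10 μM, washed with PBS, then exposed 30 min to COM crystals (100 μg/mL medium). Unbound crystals removed by five washes with plain DMEM. Adherent crystals counted by phase-contrast microscopy in 15 random high-power fields per well.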

In the case of COC(=O)[C@]1(O)C[C@@H](O)[C@@H](O)[C@H](O)C1, the pIC50 [1] was 3.92 and the Activity [2] was “inactive”.

O=C1O[C@H]([C@@H](O)CO)C(O)=C1O [ASCORBIC ACID] showed a pEC50 [2] of 4.35.

For COC(=O)[C@]1(O)C[C@@H](OC(=O)c2cc(O)c(O)c(O)c2)[C@@H](OC(=O)c2cc(O)c(O)c(O)c2)[C@H](OC(=O)c2cc(O)c(O)c(O)c2)C1, the inhibition [3] was “Active”, the Activity [4] was “Active” and the inhibition at 50 µM [5] was 50%. The Activity [6] was “Non-Toxic”, the Activity [7] was “Non-Toxic” and the Activity [8] was “Active”. For the same compound, the Activity [9] was “Active”, the Activity [10] was “Active” and the Activity [11] was “Active”. For the same compound, the Activity [12] was “Active”, the Activity [13] was “Active” and the “inhibition (INH)” value [14] was 50%. The Activity [15] was “Non-Toxic”, the inhibition [16] was “Dose-dependent effect” and the Activity [17] was “Non-Toxic”. The inhibition [18] was “Active”, the inhibition [19] was “Active” and the pEC50 [2] was 4.96.

With O=C(O)c1cc(O)c(O)c(O)c1 [GALLIC ACID] the inhibition [20] was “Active”, the pIC50 [1] was 4.47 and the pEC50 [2] was 5.52.
